In ChEMBL document CHEMBL4834426, “Antimalarial Benzimidazole Derivatives Incorporating Phenolic Mannich Base Side Chains Inhibit Microtubule and Hemozoin Formation: Structure-Activity Relationship and In Vivo Oral Efficacy Studies” (J Med Chem, 2021):

Tests used:
Plasmodium falciparum [1] = experiment: Antimalarial activity against asexual blood stage drug-sensitive Plasmodium falciparum NF54 infected in erythrocytes assessed as reduction in parasitemia incubated up to 72 hrs by [3H]hypoxanthine incorporation assay; assay type: functional, organism-based
In short: (§1)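 [³H]-Hypoxanthine incorporation assay (modified) on asexual blood-stage P. falciparum in vitro. IC₅₀ values are means of ≥2 independent experiments.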

CHO = experiment: Cytotoxicity against CHO cells assessed as inhibition of cell viability by MTT assay; assay type: cell-based; conditions: Cricetulus griseus
Plasmodium falciparum [2] = experiment: Antiplasmodial activity against […] Plasmodium falciparum NF54 late gametocytes transfected with GFP-Luc […] at 1 uM incubated for 48 hrs by microscopy based luciferase reporter gene assay relative to control; assay type: functional
In short: (§2)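 NF54-Pfs16-GFP-Luc gametocytes, assays set up day 5 (early, stage II/III) or day 10 (late, stage IV/V). Culture at 2−3% gametocytemia, 1.5% hematocrit, 48 h drug exposure at 37 °C under 90% N₂/5% O₂/5% CO₂. Lysates mixed with luciferin; bioluminescence read with 10 s integration. Dual-point: one biological repeat in technical triplicate. Methylene blue (5 μM) reference.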

Plasmodium falciparum [3] = experiment: Antimalarial activity against asexual blood stage multi drug-resistant Plasmodium falciparum K1 infected in erythrocytes assessed as reduction in parasitemia incubated up to 72 hrs by [3H]hypoxanthine incorporation assay; assay type: functional, organism-based; in short: as §1
Plasmodium falciparum [4] = experiment: Antiplasmodial activity against […] Plasmodium falciparum NF54 early gametocytes transfected with GFP-Luc […] at 1 uM incubated for 48 hrs by microscopy based luciferase reporter gene assay relative to control; assay type: functional; in short: as §2
[5] = Selectivity index, ratio of IC50 for Cytotoxicity against CHO cells assessed as inhibition of cell viability by MTT assay to IC50 for antimalarial activity against asexual blood stage Plasmodium falciparum NF54 assessed as reduction in parasitemia incubated up to 72 hrs by [3H]hypoxanthine incorporation assay; assay type: toxicity, cell-based; conditions: hamster, read-out: Selectivity Index
In short: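 Selectivity index is IC₅₀(CHO)/IC₅₀(NF54). […] IC₅₀ came from nonlinear dose-response fitting. Parasite IC₅₀ came from the [³H]-hypoxanthine assay.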

Plasmodium falciparum [6] = experiment: Antiplasmodial activity against […] Plasmodium falciparum NF54 late gametocytes transfected with GFP-Luc […] at 5 uM incubated for 48 hrs by microscopy based luciferase reporter gene assay relative to control; assay type: functional; in short: as §2
Plasmodium falciparum [7] = experiment: Antiplasmodial activity against […] Plasmodium falciparum NF54 early gametocytes transfected with GFP-Luc […] at 5 uM incubated for 48 hrs by microscopy based luciferase reporter gene assay relative to control; assay type: functional; in short: as §2
[8] = Resistance index, ratio of IC50 for antimalarial activity against asexual blood stage multi drug-resistant Plasmodium falciparum K1 to IC50 for antimalarial activity against asexual blood stage drug-sensitive Plasmodium falciparum NF54; assay type: functional
In short: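 Resistance index is IC₅₀(K1)/IC₅₀(NF54). Both IC₅₀s came from the [³H]-hypoxanthine incorporation assay, as means of ≥2 independent experiments.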

Row | Structure (SMILES) | IC50 (Plasmodium falciparum [1]) [nM] | IC50 (CHO) [nM] | inhibition at 1 µM (Plasmodium falciparum [2]) [%] | IC50 (Plasmodium falciparum [3]) [nM] | inhibition at 1 µM (Plasmodium falciparum [4]) [%] | selectivity ratio at 72 h [5] | inhibition at 5 µM (Plasmodium falciparum [6]) [%] | inhibition at 5 µM (Plasmodium falciparum [7]) [%] | Ratio IC50 [8]
1 | CCN(CC)Cc1ccc(Nc2nc3ccccc3n2Cc2ccc(C(F)(F)F)cc2)cc1O | 470 | 41500 | 2 | 870 | 36 | 88.3 | 24 | 41 | 1.85
2 | CCN(CC)Cc1cc(Nc2nc3ccccc3[nH]2)ccc1O | 800 | > 50000 | 0 | 7270 | 30 | > 62 | 28 | 9 | 9.09
3 | CC(C)(C)NCc1cc(Cl)cc(Nc2nc3ccccc3[nH]2)c1O | 270 | > 50000 | 0 | 630 | 0 | > 185 | 0 | 0 | 2.33
4 | CC(C)(C)NCc1cc(C(C)(C)C)cc(Nc2nc3ccccc3[nH]2)c1O | 80 | 30500 | 0 | 250 | 30 | > 380 | 0 | 56 | 3.12
5 | Cc1cc(CNC(C)(C)C)c(O)c(Nc2nc3ccccc3[nH]2)c1 | 200 | 33300 | 22 | 790 | 0 | 166 | 39 | 47 | 3.95
6 | CCN(CC)Cc1cccc(Nc2nc3ccccc3n2Cc2ccc(C#N)cc2)c1O | 1000 | > 50000 | – | 660 | 47 | > 50 | 43 | 69 | 0.66
7 | Cc1cc(CNC(C)(C)C)c(O)c(Nc2nc3c(Cl)cc(Cl)cc3[nH]2)c1 | 220 | 25800 | 0 | 400 | 0 | 117 | 0 | 0 | 1.81
8 | CCN(CC)Cc1ccc(Nc2nc3ccccc3[nH]2)cc1O | 1880 | > 50000 | – | > 10000 | – | > 26 | – | – | > 5.32
9 | CCN(CC)Cc1ccc(C)c(Nc2nc3ccccc3n2Cc2ccc(C(F)(F)F)cc2)c1O | 2880 | 33900 | 29 | 940 | 18 | 11.8 | 43 | 90 | 0.33
10 | CCN(CC)Cc1ccc(C)c(Nc2nc3ccccc3[nH]2)c1O | 860 | > 50000 | 34 | 1620 | 3 | > 58 | 31 | 32 | 1.88
11 | CCN(CC)Cc1ccc(C)c(Nc2nc3ccccc3n2Cc2ccc(C#N)cc2)c1O | 870 | > 50000 | 0 | 830 | 19 | > 57 | 22 | 96 | 0.95
12 | CCN(CC)Cc1ccc(Nc2nc3ccccc3n2Cc2ccc(F)cc2)cc1O | 640 | 45800 | 31 | 1280 | 12 | 71.5 | 36 | 15 | 2
13 | CCN(CC)Cc1cc(Nc2nc3ccccc3n2Cc2ccc(C#N)cc2)ccc1O | 470 | > 50000 | – | 1970 | 20 | > 106 | 35 | 23 | 4.19
14 | CCN(CC)Cc1ccc(Nc2nc3ccccc3n2Cc2ccc(C#N)cc2)cc1O | 370 | 39000 | – | 760 | 38 | 106 | 21 | 44 | 2.05
15 | Cc1cc(CN)c(O)c(Nc2nc3ccccc3n2Cc2ccc(C(F)(F)F)cc2)c1 | 5470 | 47600 | 0 | – | 20 | 10.4 | 0 | 38 | –
16 | CCN(CC)Cc1cc(C)cc(Nc2nc3ccccc3[nH]2)c1O | 230 | > 50000 | – | 420 | 1 | > 217 | 37 | 44 | 1.83
17 | CCN(CC)Cc1cccc(Nc2nc3ccccc3[nH]2)c1O | 560 | > 50000 | – | 770 | 3 | > 89 | 34 | 0 | 1.38
18 | CN(C)c1ccc2nc3ccc(N(C)C)cc3[s+]c2c1 [METHYLENE BLUE ANHYDROUS] | – | – | 90 | – | 93 | – | – | – | –
